In series [1] the target is T1, Bromodomain-containing protein 4 (Homo sapiens, UniProt O60885). Kind of series: Displacement of FITC-labeled (+)-JQ1 from bromodomain BRD4(1) (unknown origin) expressed in Escherichia coli BL21(DE3) at 50 uM after 4 hrs by fluorescence anisotropy assay relative to control. In a few lines:
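Same BRD4(1) fluorescence anisotropy competition set-up: 45 nM protein, 5 nM FITC-(+)-JQ1 tracer, HEPES pH 7.4/CHAPS buffer, 4 h in the dark at room temperature, ex 485/em 530 nm. Single ligand concentration of 50 μM, reported as percent inhibition.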

Series [2] concerns the target T1, Bromodomain-containing protein 4. In words: Displacement of FITC-labeled (+)-JQ1 from bromodomain BRD4(1) (unknown origin) expressed in Escherichia coli BL21(DE3) after 4 hrs by fluorescence anisotropy assay. In a few lines:
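BRD4(1), His6-tagged, expressed in E. coli BL21(DE3) codon plus RIL, Ni-NTA purified, tag removed with TEV, then gel filtration. Varied compound concentrations, DMSO 5‰ final. 4 h equilibration in the dark at room temperature. IC50 from two independent experiments.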
In general terms: Fluorescence polarisation rises when a labelled molecule tumbles more slowly, as on binding a larger partner.

Series [3] in a line: Intrinsic clearance in mouse liver microsomes at 1 uM after 5 mins by LC/MS/MS analysis. The class given is ADME, Microsome. The conditions noted are these: read-out: CLH.
A further series has as its target CYP2C9 (Homo sapiens, UniProt P11712). In words: Inhibition of CYP2C9 (unknown origin)-mediated diclofenac metabolite conversion at 10 uM after 20 mins relative to control. The series is classed as ADME. Particulars: probe diclofenac. In a few lines:
(§1)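 Human liver microsomes at 0.2 mg/mL in 100 mM phosphate pH 7.4 with 1 mM NADPH. Probe cocktail: midazolam 10 μM, dextromethorphan 10 μM, diclofenac 20 μM, phenacetin 100 μM, mephenytoin 100 μM. Test compound at 10 μM; PBS as negative control. 5 min preincubation at 37 °C, then 20 min reaction started with an NADPH-generating system. Metabolite formation expressed relative to PBS.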

The target in a further series is CYP2C19 (Homo sapiens, UniProt P33261). In words: Inhibition of CYP2C19 (unknown origin)-mediated mephenytoin metabolite conversion at 10 uM after 20 mins relative to control. The class given is ADME. Particulars: probe mephenytoin. In a few lines: as §1
The target in the next series is CYP2D6 (Homo sapiens, UniProt P10635). In words: Inhibition of CYP2D6 (unknown origin)-mediated dextromethorphan metabolite conversion at 10 uM after 20 mins relative to control. The conditions noted are these: probe dextromethorphan. The series is classed as ADME. In a few lines:
as §1

The target of another series is T2, CYP1A2 (Homo sapiens, UniProt P05177).
T2 sequence (P05177 whole entry): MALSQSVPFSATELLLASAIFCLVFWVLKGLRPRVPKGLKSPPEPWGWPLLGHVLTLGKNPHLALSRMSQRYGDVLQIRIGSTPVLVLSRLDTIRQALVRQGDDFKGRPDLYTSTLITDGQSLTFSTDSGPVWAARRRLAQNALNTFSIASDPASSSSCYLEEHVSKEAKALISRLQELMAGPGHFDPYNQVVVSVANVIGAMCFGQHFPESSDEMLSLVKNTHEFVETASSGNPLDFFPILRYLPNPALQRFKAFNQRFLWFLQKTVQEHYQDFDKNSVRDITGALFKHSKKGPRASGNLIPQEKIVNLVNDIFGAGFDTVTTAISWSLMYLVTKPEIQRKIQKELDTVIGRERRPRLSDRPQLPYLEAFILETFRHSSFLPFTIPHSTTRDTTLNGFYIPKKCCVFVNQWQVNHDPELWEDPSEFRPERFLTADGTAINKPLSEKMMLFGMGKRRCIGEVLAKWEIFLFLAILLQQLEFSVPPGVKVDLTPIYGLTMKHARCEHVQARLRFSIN
Kind of series: Inhibition of CYP1A2 (unknown origin)-mediated phenacetin metabolite conversion at 10 uM after 20 mins relative to control. The series is classed as ADME. The conditions noted are these: probe phenacetin. In a few lines: as §1

Another series deals with CYP3A4 (Homo sapiens, UniProt P08684). Kind of series: Inhibition of CYP3A4 (unknown origin)-mediated midazolam metabolite conversion at 10 uM after 20 mins relative to control. The series is classed as ADME. The conditions noted are these: probe midazolam. In a few lines: as §1
Series [4] in a line: Intrinsic clearance in human liver microsomes at 1 uM after 5 mins by LC/MS/MS analysis. The class given is ADME, Microsome. The conditions noted are these: read-out: CLH. In a few lines: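 Liver microsomes at 0.5 mg/mL with 1 μM compound in 0.1 M phosphate pH 7.4, 1 mM EDTA, 5 mM MgCl2. Preincubated 5 min at 37 °C, then started with 1 mM NADPH. Sampled at 0, 5, 10 and 30 min, quenched with cold acetonitrile. Parent remaining measured by LC/MS/MS.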
(Liver microsomes are vesicles of endoplasmic reticulum, rich in cytochrome P450 enzymes.)

The subject of the next series is HT-29. In words: Growth inhibition of human HT-29 cells after 72 hrs by sulforhodamine B assay. The conditions noted are these: HT-29, 72 h. The class given is functional. In a few lines: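 HT-29 cells in McCoy's 5A with 10% FBS at 37 °C, 5% CO2. DMSO stocks (0.01 mol/L) diluted in normal saline. Graded concentrations applied in triplicate for 72 h, then SRB staining with A560 read-out. Inhibition rate from A560 treated/control. GI50 from four independent experiments, mean ± SD.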
Background: Sulforhodamine B stains cellular protein and so reports cell mass.

The target in series [5] is T1, Bromodomain-containing protein 4. In words: Inhibition of bromodomain BRD4-mediated c-myc mRNA expression in human HT-29 cells at 10 uM after 24 hrs by RT-qPCR analysis relative to control. The series is classed as cell-based. In a few lines:
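HT-29 cells (McCoy's 5A, 10% FBS, 37 °C, 5% CO2) seeded in six-well plates overnight, then exposed 24 h to compound at 10 μM final (DMSO stock diluted in saline). Total RNA extracted with Trizol, reverse-transcribed, and quantified by RT-qPCR. c-myc levels normalised to β-actin and expressed relative to untreated control. Three independent experiments, mean ± SD.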

CYP2D6, sequence (P10635 whole entry): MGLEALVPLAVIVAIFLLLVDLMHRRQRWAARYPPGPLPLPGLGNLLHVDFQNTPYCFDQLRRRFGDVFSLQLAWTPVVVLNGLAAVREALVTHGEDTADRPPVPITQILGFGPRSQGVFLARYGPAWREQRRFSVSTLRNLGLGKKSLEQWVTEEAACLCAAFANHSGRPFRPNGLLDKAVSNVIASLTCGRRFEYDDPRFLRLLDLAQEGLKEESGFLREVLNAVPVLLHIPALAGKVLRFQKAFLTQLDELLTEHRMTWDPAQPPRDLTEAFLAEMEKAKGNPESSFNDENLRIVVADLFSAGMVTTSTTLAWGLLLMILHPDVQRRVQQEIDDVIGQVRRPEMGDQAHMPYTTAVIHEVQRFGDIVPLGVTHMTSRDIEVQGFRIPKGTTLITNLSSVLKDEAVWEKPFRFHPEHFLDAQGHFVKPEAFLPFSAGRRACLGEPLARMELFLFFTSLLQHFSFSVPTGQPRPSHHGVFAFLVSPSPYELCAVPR
CYP3A4, sequence (P08684 whole entry): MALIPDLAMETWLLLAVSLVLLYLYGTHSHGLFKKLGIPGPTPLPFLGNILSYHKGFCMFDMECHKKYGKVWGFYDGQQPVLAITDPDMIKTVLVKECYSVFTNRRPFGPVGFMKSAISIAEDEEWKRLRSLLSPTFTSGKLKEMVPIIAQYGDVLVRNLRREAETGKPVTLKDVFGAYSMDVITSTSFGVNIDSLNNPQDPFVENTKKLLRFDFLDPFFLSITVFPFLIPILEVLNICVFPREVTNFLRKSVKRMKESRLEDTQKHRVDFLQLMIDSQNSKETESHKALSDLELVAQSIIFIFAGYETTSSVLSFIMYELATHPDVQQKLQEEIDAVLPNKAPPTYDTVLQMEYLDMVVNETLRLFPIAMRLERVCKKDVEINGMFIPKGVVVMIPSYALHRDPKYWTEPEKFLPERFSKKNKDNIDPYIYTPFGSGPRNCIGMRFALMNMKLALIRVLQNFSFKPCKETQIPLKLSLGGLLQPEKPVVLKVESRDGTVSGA
CYP2C9, sequence (P11712 whole entry): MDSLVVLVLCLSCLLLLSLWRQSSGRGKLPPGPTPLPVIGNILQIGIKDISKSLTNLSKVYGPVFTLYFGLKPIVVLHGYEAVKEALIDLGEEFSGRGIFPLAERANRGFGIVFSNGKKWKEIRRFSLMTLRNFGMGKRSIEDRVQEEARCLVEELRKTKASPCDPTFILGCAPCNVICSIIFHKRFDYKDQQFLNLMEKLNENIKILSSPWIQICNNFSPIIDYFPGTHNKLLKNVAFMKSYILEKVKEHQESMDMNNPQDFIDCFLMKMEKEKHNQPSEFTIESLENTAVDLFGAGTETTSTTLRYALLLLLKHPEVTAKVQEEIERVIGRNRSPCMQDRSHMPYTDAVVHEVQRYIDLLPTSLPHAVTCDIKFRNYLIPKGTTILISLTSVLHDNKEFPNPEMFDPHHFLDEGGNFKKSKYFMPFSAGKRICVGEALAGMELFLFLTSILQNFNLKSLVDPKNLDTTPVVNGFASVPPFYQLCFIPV
CYP2C19, sequence (P33261 whole entry): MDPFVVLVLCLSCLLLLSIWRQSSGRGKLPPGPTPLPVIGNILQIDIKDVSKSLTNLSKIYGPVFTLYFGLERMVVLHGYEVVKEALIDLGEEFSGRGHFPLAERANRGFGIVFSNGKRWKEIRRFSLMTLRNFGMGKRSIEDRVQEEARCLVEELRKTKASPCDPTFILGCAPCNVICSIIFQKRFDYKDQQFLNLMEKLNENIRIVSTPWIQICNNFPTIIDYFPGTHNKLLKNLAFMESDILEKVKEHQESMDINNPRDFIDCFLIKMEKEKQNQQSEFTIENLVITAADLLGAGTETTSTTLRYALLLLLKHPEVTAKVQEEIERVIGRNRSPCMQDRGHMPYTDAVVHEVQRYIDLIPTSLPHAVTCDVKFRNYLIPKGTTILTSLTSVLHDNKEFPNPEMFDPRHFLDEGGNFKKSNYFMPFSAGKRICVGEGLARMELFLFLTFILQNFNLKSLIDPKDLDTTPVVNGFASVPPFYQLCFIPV

The term inhibition denotes the change of the read-out against control, counted positive when it falls. `O=c1[nH]c(-c2cccc(NS(=O)(=O)c3cccc4cccnc34)c2)cs1`: the inhibition in series [1] was 45.7%.

The IC50 is the midpoint of a concentration-inhibition curve. A higher IC50 goes with weaker potency in that assay. In turn, `O=C(Cc1ccccc1)Nc1cc(-c2csc(=O)[nH]2)ccc1NS(=O)(=O)c1cccs1` came in with an IC50 in series [2] of 3.5 µM.

Consider `O=C(Cc1ccccc1)Nc1cccc(-c2csc(=O)[nH]2)c1`, for which the inhibition in series [1] worked out at 45.6%.

The molecule `CCCC(=O)Nc1cc(-c2csc(=O)[nH]2)ccc1NS(=O)(=O)c1cccs1` registered an IC50 in [2] of 2.4 µM.

For `O=C(CCc1ccccc1)Nc1cc(-c2csc(=O)[nH]2)ccc1NS(=O)(=O)c1cccs1`, the IC50 in [2] came out at 2.6 µM.

`O=c1[nH]c(-c2cccc(NCCc3ccccc3)c2)cs1` showed a concentration for half-maximal inhibition (IC50) in series [2] of 22.8 µM.

As to `CCCC(=O)Nc1cc(NS(=O)(=O)c2cccs2)cc(-c2csc(=O)[nH]2)c1`, in [2], the concentration for half-maximal inhibition (IC50) was determined as 0.79 µM.

Take `O=c1[nH]c(-c2cccc(NS(=O)(=O)c3cccs3)c2)cs1`: the microsomal CLint at 1 µM in [3] stood at 120 µL/min/mg; in [4], 24 µL/min/mg. The inhibition at 20 min, 10 µM on CYP2C9 was 34%; on CYP2C19, 36%; at CYP2D6, 22%; on CYP1A2, 16%; on CYP3A4 it was 17%. Besides, in series [2], the IC50 turned out to be 4.1 µM.

The molecule `O=c1[nH]c(-c2cccc(NS(=O)(=O)c3cccnc3)c2)cs1` displayed an IC50 in [2] of 10 µM.

In the case of `O=c1[nH]c(-c2ccc(NS(=O)(=O)c3cccs3)c(O)c2)cs1`, in series [2], the half-maximal inhibitory concentration (IC50) was found to be 3.3 µM.

A word on the GI50: it is the concentration at which growth is held to half of that of the control. High values mean less potent growth inhibition, low ones more potent growth inhibition. `O=C(Nc1cc(-c2csc(=O)[nH]2)ccc1NS(=O)(=O)c1cccs1)C1CCCC1` yielded a concentration for 50% growth inhibition (GI50) with HT-29 of 63.6 µM. This molecule displayed a half-inhibitory concentration (IC50) in [2] of 2.5 µM.

In [2], `Nc1ccc(-c2csc(=O)[nH]2)cc1O` had an IC50 of 23.8 µM.

Molecule `Cc1noc(C)c1-c1ccccc1` gave a GI50 in the series on HT-29 of 22.5 µM. In series [5], this molecule came in with an inhibition greater than 50%. For the same molecule, the IC50 in series [2] worked out at 0.8 µM.

In turn, `O=C(CCc1ccccc1)Nc1cc(NS(=O)(=O)c2cccs2)cc(-c2csc(=O)[nH]2)c1` displayed a half-maximal inhibitory concentration (IC50) in series [2] of 0.57 µM.

Molecule `Nc1cc(NS(=O)(=O)c2cccs2)cc(-c2csc(=O)[nH]2)c1` had a GI50 in the series with HT-29 of 37.3 µM. In series [5], this molecule came in with an inhibition greater than 50%. In series [2], this molecule had an IC50 of 2.6 µM.

For the molecule `Nc1ccc(-c2csc(=O)[nH]2)cc1`, the IC50 in series [2] was 51 µM.

With `Nc1cc(N)cc(-c2csc(=O)[nH]2)c1`, in series [2], the IC50 came out at 50.7 µM.

For `O=C(Nc1cc(NS(=O)(=O)c2cccs2)cc(-c2csc(=O)[nH]2)c1)c1cccs1`, the microsomal CLint at 1 µM in series [3] is 52 µL/min/mg; in series [4], 18 µL/min/mg. For the same molecule, the inhibition at 20 min, 10 µM was found to be 41% at CYP2C9; 39% at CYP2C19; 20% at CYP2D6; 29% at CYP1A2; 8% at CYP3A4.

In the series on HT-29, `O=c1[nH]c(-c2cccc(NS(=O)(=O)c3ccc(F)cc3)c2)cs1` came in with a GI50 of 47.8 µM. This molecule also gave an IC50 in series [2] of 3.7 µM.

In [1], `O=c1[nH]c(-c2ccc(NS(=O)(=O)c3cccs3)cc2)cs1` showed an inhibition of 38.6%.

Molecule `O=C(CCC1CCCCC1)Nc1cc(NS(=O)(=O)c2cccs2)cc(-c2csc(=O)[nH]2)c1` showed an IC50 in series [2] of 2.2 µM.

On to `O=c1[nH]c(-c2cccc(NS(=O)(=O)Cc3ccccc3)c2)cs1`, for which the IC50 in series [2] was found to be 4.1 µM.

Consider `Nc1cccc(-c2csc(=O)[nH]2)c1`, for which the IC50 in series [2] was found to be 42 µM.

In series [2], `COc1ccc(S(=O)(=O)Nc2cccc(-c3csc(=O)[nH]3)c2)cc1` yielded an IC50 of 4.4 µM.

In series [1], `O=C(Nc1cc(-c2csc(=O)[nH]2)ccc1NS(=O)(=O)Cc1ccccc1)C1CCCC1` came in with an inhibition of 20.2%.

Regarding `O=c1[nH]c(-c2cccc(Cl)c2)cs1`, in series [2], the IC50 was determined as 24 µM.

The values above are taken from ChEMBL document CHEMBL2346589, “Fragment-based drug discovery of 2-thiazolidinones as inhibitors of the histone reader BRD4 bromodomain” (J Med Chem, 2013).
